# SENP6 inh – blocks the human protease SENP6 | Q9GZR1 | Recombinant SENP6 catalytic domain, aminoluciferin luminescence | inhibition, % at 10 µM | hit rate 1.8% among 330,000;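 active means inhibition above about 50% at the single tested dose, limit read from the data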
# SENP8 block-1 – blocks the human protease SENP8; Q96LD8; purified SENP8, Z-RLRGG-aminoluciferin cleavage, luminescence; inhibition, % at 10 µM; hit rate 1.2% among 330,000; AID 2540; in the data active means inhibition above about 50%
# SENP8 block-2 – inhibitors of human SENP8 protease. recombinant SENP8, Nedd8 substrate fluorescence. Q96LD8. inhibition, % at 20 µM. hit rate 0.64% among 360,000. AID 602440; in the data active means inhibition mostly above about 40%, no sharp cut-off; inactive means mostly below about 27%
# SENP7 inh – blocks the human protease SENP7; hit rate 1.5% among 330,000; AID 434973; inhibition, % at 5 µM; Q9BQF6; recombinant SENP7, Z-RLRGG-aminoluciferin luminescence, 40 min;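 active means inhibition above about 50% at the single test dose, limit read from the data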
# Target sequence (Q9BQF6 706-1050 limits assumed): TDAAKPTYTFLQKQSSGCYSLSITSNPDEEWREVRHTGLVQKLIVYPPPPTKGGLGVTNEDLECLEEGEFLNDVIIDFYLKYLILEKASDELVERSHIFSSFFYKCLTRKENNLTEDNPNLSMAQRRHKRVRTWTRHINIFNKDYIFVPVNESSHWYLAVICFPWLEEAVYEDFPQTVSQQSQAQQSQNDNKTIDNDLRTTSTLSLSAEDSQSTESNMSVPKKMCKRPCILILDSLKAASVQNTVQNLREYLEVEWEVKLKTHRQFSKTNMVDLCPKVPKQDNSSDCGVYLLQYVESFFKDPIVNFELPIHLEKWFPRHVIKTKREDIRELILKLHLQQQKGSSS
# SENP1 inh – SENP1 (human) catalytic domain inhibition; Q9P0U3; recombinant SENP1 catalytic domain, CyPet-SUMO1-YPet FRET cleavage; inhibition, % at 10 µM; hit rate 0.21% among 360,000;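 active means inhibition at least 30% at 10 µM, raw YFP signal under a set limit, fluorescence ratio 0.5 to 1.5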
# Target sequence (Q9P0U3 419-644 limits assumed): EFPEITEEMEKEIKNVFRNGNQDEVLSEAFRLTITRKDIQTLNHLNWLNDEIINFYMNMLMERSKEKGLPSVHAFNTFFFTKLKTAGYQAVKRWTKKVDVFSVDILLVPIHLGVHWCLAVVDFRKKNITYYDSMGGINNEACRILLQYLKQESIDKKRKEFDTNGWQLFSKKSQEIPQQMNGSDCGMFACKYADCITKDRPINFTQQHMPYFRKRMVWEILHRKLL
#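 material = recombinant human SENP1 catalytic domain, His6-tagged | quantity = 20 pM enzyme | reagent = 25 nM SUMO1 FRET substrate | compound dosing = 10 µM single point, 0.5% DMSO | timing = 50 min enzyme reaction, room temperature, light-protected | detection = FRET, CFP and YFP emission | control set = no-enzyme low, enzyme-DMSO high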
# SENP8 conf – confirmation of human SENP8 protease inhibitors; inhibition, % at 12.5 µM; shares compounds with SENP7 inh; Recombinant SENP8, Z-RLRGG-aminoluciferin luminescence, 60 min; hit rate 40% among 6,200; AID 488912;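 active means mean inhibition across replicates above about 50%, limit read from the data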
# SENP6 conf – human SENP6 inhibition, confirmed; AID 488915; recombinant SENP6, Z-RLRGG-aminoluciferin luminescence; hit rate 58% among 6,200; shares compounds with SENP7 inh; inhibition, % at 12.5 µM
# SENP7 conf – confirmation of human SENP7 protease inhibitors | shares compounds with SENP7 inh | recombinant SENP7, Z-RLRGG-aminoluciferin luminescence, 40 min | AID 488917 | inhibition, % at 12.5 µM | hit rate 69% among 6,200
# Casp3 SENP sel – selectivity test for SENP inhibitors: human caspase-3 inhibition; shares compounds with SENP7 inh; inhibition, % at 12.5 µM; purified caspase-3, Z-DEVD-aminoluciferin luminescence, 60 min; hit rate 60% among 6,200;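 active means mean inhibition above about 50%, limit read from the data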
# Luc interf – counter-screen for SENP inhibitors: luminescence interference; AID 488919; shares compounds with SENP7 inh; hit rate 39% among 6,200; Pre-incubated SENP8/Z-RLRGG-aminoluciferin, luciferase luminescence interference; inhibition, % at 12.5 µM;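 active means mean inhibition above about 50% when retested at one dose, limit read from the data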
# Hits are given with their value; - = inactive; . = no result given. In the library only some 2.5% were active in any assay of this set; here they are far more common.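 How the source made its calls, unless noted: active means mean inhibition above about 50% in the one-dose retest (limit read from the data); inactive means the rest.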
SMILES,SENP6 inh,SENP8 block-1,SENP8 block-2,SENP7 inh,SENP1 inh,SENP8 conf,SENP6 conf,SENP7 conf,Casp3 SENP sel,Luc interf
Nc1ccc2oc(-c3ccccc3Cl)nc2c1,91,68,-,77,-,90,90,99,87,80
CN(/N=C/c1ccc(O)cc1O)c1nc(-c2ccccc2)cc(-c2ccccc2)n1,-,-,-,-,-,.,.,.,.,.
Cc1ccc2oc(-c3cc(NC(=O)c4ncn[nH]4)ccc3O)nc2c1,-,-,-,-,-,.,.,.,.,.
COc1ccc([C@@H]2CC(=O)c3c(O)cc(O)cc3O2)cc1O,-,-,-,-,-,.,.,.,.,.
Cc1cc(C(=O)COC(=O)c2ccc(O)cc2O)c(C)n1-c1ccccc1,89,84,-,61,-,88,89,96,59,-
Clc1nccnc1N/N=C/c1ccc(Br)cc1,96,94,-,98,-,97,98,102,97,96
O=C(/C=C\Nc1ccc(Br)cc1)c1cccnc1,83,57,-,66,-,66,64,83,71,-
CC(=O)/C(N=Nc1ccc(C(=O)O)cc1[N+](=O)[O-])=C(\C)O,-,51,-,59,-,54,51,84,92,64
CO[C@H]1CC[C@@]2(C)[C@@H](CC[C@@H]3[C@@H]2CC[C@@]2(C)[C@H]3C[C@H](C(=O)N[C@@H](CCCN=C(N)N)C(=O)NCC(=O)N[C@@H](CC(=O)O)C(N)=O)O[C@]23CCCO3)C1,.,.,-,-,-,.,.,.,.,.
Cc1nc(/C(N)=N/OC(=O)c2ccccc2Cl)c(C(F)(F)F)o1,83.3,80.0,-,88.2,-,87.9,87.6,97.9,95.2,88.2
O=C(OCc1nnc(-c2ccccc2)o1)c1ccc([N+](=O)[O-])s1,68.2,70.5,-,-,-,72.2,83.0,-,-,-
COc1cccc(-c2cc(C(=O)N3CCN(c4ccc(F)cc4)CC3)no2)c1,-,-,-,-,-,.,.,.,.,.
CCN(CC)S(=O)(=O)c1ccc(C)c(NC(=O)COC(=O)C=C(C)C)c1,56.3,-,-,-,-,-,-,-,-,-
CN1CCN(C(=O)c2cc(Cl)ccc2NC(=O)c2ccc(Cl)cc2Cl)CC1,-,-,-,-,-,.,.,.,.,.
O=C(O)c1ccc(Nc2nc3ccc(Cl)cc3[nH]2)cc1,-,-,-,-,-,.,.,.,.,.
CC(=O)c1ccc(NC(=O)Oc2ccccc2)cc1,-,-,-,-,-,.,.,.,.,.
CC(=O)Nc1cc2nn(-c3ccccc3)nc2cc1Cl,69.2,-,-,76.3,-,-,-,-,-,-
CC(=O)Nc1nc2cc3c(cc2s1)OCO3,68,-,-,56,-,-,53,86,83,-
CCOC(=O)Nc1ccc(Oc2ccccc2)cc1,-,-,-,-,-,.,.,.,.,.
COC(=O)c1ccccc1-c1ccc(/C=C2\C(=O)N(c3ccccc3)N=C2c2ccccc2)o1,53,-,-,-,-,-,-,-,-,-
O=C(O)CCc1ccc(-c2ccc(Br)cc2)o1,-,-,-,-,-,.,.,.,.,.
Cc1cc(N/C=C/C(=O)c2cccs2)ccc1F,84.6,82.2,-,-,-,88.0,90.3,100.9,87.2,-
CC(C)N=Cc1c(O)[nH]c2ccccc12,-,-,-,-,-,.,.,.,.,.
Clc1ccc(COn2nnc3ccccc32)c(Cl)c1,60,-,-,-,-,-,-,77,-,-
O=C(/C=C/Nc1ccc(F)cc1Br)c1ccccc1,96,94,-,100,-,-,-,-,75,-
SMILES,SENP6 inh,SENP8 block-1,SENP8 block-2,SENP7 inh,SENP1 inh,SENP8 conf,SENP6 conf,SENP7 conf,Casp3 SENP sel,Luc interf
O=C(Nc1ccc(F)c(Cl)c1)c1cccnc1,-,-,-,-,-,.,.,.,.,.
COc1ccccc1/C=C/C(=O)Nc1cccnc1Cl,-,-,-,-,-,.,.,.,.,.
Nc1nc2cc(Cl)ccc2cc1C(=O)NCCCc1ccccc1,.,.,-,.,-,.,.,.,.,.
Cn1nc(C(=O)NNC(=O)Cc2ccc(S(=O)(=O)N3CCOCC3)s2)c2ccccc2c1=O,.,.,-,.,-,.,.,.,.,.
COC(=O)C1=C(C)NC(=S)NC1c1ccc(-c2cc(Cl)ccc2Cl)o1 (stereo unspecified),-,-,-,-,-,.,.,.,.,.
COc1ccc(NC(=O)C2CCCO2)cc1 (stereo unspecified),-,-,-,-,-,.,.,.,.,.
O=C(Nc1ccc(F)c(Cl)c1)c1ccccc1,78,77,-,83,-,84,82,95,78,54
CCCCc1ccc(NC(=O)c2cnccn2)cc1,85,85,-,92,-,92,95,101,86,58
CN(CC(=O)Nc1ccccc1Cl)C(=O)COC(=O)c1ccccc1[N+](=O)[O-],-,-,-,100.6,-,-,-,-,-,-
O=C(Nc1nccs1)C(Br)C(Br)c1ccccc1 (stereo unspecified),84,79,-,91,-,76,73,95,85,-
COc1ccc(C(CNc2ccc(S(C)(=O)=O)cc2[N+](=O)[O-])N(C)C)cc1OC (stereo unspecified),-,-,-,-,-,.,.,.,.,.
CCCN(CCC)c1nc2ccccc2n2c(C)nnc12,-,-,-,-,-,.,.,.,.,.
O=c1cc(-c2ccc(O)cc2)oc2ccc3ccccc3c12,97,98,-,99,-,97,100,103,99,83
CN1CCCC(OC(=O)c2ccccc2Br)C1 (stereo unspecified),-,-,-,-,-,.,.,.,.,.
O=C(Nc1ccc2c(c1)Cc1cc([N+](=O)[O-])ccc1-2)C(F)(F)F,.,.,-,.,-,.,.,.,.,.
Cc1[nH][nH]c(=O)c1N=Nc1ccc(Br)c(Cl)c1,94.0,86.4,-,71.4,-,-,-,-,-,-
CNC(=O)c1ccsc1NC(=O)c1ccc2c(c1)CCCC2,59,-,-,54,-,60,60,82,-,-
CN(C)c1ccc(-c2nnc(-c3cccs3)o2)cc1,72,60,-,79,-,-,51,76,-,-
CCN(c1ccccc1)S(=O)(=O)c1ccc(N2CCN(c3ccc(O)cc3)CC2)nc1,-,-,-,-,-,.,.,.,.,.
Nc1ccc(-c2cc3ccccc3c(=O)o2)cc1,53,-,-,-,-,-,-,77,55,-
CCOC(=O)N=S(N)(=O)c1ccc(Cl)cc1 (stereo unspecified),-,51,-,-,-,-,-,-,-,-
Cc1ccc(C(=O)Nc2ncc(C)s2)s1,61,-,-,57,-,54,55,86,80,-
CSc1ccccc1OCc1cc(C(=O)N(C)Cc2ccncn2)no1,-,-,-,-,-,.,.,.,.,.
